Source: article PMC9398548 (European journal of pharmaceutical sciences : official …, 2020)
Where “and” joins values, the source holds several entries; their conditions need not be identical. Equal values may be shown once. Entries after “also recorded” stand apart in the source; their conditions may differ. Read-outs that look alike come from different tables or passages of the source.

What was measured:
[1] = test system: CEM cells; assay: MTT cytotoxicity assay in CEM cells; format: cell-based; conditions: read-out: CEM- IC50, 48 h, Mean±SD, n=3
Summary of the method: (§1)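 Cells were grown in suspension in RPMI 1640 with 10% FBS and penicillin/streptomycin/amphotericin B at 37 °C under 5% CO2. They were seeded at ~5×10^3 cells/well, kept overnight, then exposed to test compounds diluted in DMSO for 48 h. Cells were pelleted (300 g, 4 °C, 5 min) and washed twice in phosphate buffer. MTT (5 mg/ml stock) was added for 4 h at 37 °C, formazan dissolved in DMSO, and A570 read. Triplicate; IC50 given as mean±SD.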

[2] = test system: K562 cells; assay: MTT cytotoxicity assay in K562 cells; format: cell-based; conditions: read-out: K562- IC50
Summary of the method: as §1

[3] = target: HDAC4 (Homo sapiens, UniProt P56524); assay: HDAC enzyme activity assay, HDAC4; format: biochemical
Summary of the method: (§2)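 Enzymes were recombinant: HDAC8, and the codon-optimised human HDAC4 catalytic domain (pET14b). Serial inhibitor dilutions in 25 mM Tris-HCl, 75 mM KCl, 0.001% Pluronic F-127, pH 8.0 were pre-incubated with enzyme for 1 h at 30 °C. Reaction ran 60 min at 30 °C with 20 μM Boc-Lys(trifluoroacetyl)-AMC and was stopped with 1.7 μM SATFMK. Trypsin (0.4 mg/ml) released AMC; fluorescence read at Ex 350/Em 450 nm. Triplicate; IC50 from dose-response curves.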

[4] = target: T1, HDAC8 (Homo sapiens, UniProt Q9BY41); assay: HDAC enzyme activity assay, HDAC8; format: biochemical; conditions: for HDAC-8 relative enzyme activity: primary screening at 50 μM
T1 sequence (Q9BY41 1-377): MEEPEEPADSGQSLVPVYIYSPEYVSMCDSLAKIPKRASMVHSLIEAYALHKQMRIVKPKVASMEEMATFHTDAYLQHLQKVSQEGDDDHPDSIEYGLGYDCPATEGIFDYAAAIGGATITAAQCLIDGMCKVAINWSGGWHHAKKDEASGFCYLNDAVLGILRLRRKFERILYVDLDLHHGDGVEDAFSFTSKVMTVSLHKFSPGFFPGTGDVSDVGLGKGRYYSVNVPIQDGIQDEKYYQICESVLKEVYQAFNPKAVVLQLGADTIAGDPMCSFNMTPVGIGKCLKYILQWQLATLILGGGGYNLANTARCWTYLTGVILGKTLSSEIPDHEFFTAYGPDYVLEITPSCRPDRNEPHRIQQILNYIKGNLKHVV
Summary of the method: as §2

[5] = test system: GLUT5; format: cell-based, human; conditions: up to 100 μM
Summary of the method: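 Uses hexose-transporter-null VW4000 yeast expressing human GLUT5, cultured at 30 °C and 180 rpm. Cells were grown one day in YEP/2% maltose with G418, then 1–2 days in YEP/2% fructose starting from OD600 ~0.5. Washed cells in PBS pH 7.4 (OD600 ~10) took up 10 mM C14-fructose for 10 min. Uptake was stopped with ice-cold KPi/LiCl quench buffer pH 5.5, then filtered and scintillation-counted. Controls were 1% DMSO and 100 μM MSNBA. Screening was at 100 μM; three independent measurements.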

[6] = target: T2, GLUT1 (Homo sapiens, UniProt P11166); format: cell-based; conditions: for IC50: GLUT1 IC50, hxt0 yeast cells expressing GLUT1, 5 mM C14-glucose, 10 minutes; for decrease of relative transport activity of GLUT1: primary screen, 100 μM compound
T2 sequence (P11166 1-492): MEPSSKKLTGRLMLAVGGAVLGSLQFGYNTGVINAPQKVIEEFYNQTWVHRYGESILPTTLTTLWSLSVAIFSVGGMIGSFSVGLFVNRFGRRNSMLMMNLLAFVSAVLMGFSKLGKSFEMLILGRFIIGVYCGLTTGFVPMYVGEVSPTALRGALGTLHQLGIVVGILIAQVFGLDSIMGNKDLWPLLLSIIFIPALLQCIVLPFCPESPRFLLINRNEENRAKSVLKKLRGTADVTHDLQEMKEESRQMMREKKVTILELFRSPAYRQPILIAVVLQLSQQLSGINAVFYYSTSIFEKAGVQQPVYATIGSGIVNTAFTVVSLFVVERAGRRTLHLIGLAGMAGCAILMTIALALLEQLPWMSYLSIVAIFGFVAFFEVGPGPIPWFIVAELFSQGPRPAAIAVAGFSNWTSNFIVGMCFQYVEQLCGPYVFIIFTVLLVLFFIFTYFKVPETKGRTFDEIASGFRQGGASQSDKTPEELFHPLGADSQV
Summary of the method: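 VW4000fgy1 hxt0 yeast carrying human GLUT1 were grown at 30 °C: first in SC-uracil/2% maltose for 2–3 days, then 1–2 days in SC-uracil/2% glucose from OD600 ~0.5. Cells were resuspended in PBS pH 7.4 at OD600 ~10 and given 5 mM C14-glucose for 10 min. Uptake was quenched with ice-cold buffer pH 5.5, filtered, and counted. Controls: 1% DMSO and 200 μM phloretin.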

[7] = target: T3, GLUT4 (Homo sapiens, UniProt P14672); format: cell-based
T3 sequence (P14672 1-509): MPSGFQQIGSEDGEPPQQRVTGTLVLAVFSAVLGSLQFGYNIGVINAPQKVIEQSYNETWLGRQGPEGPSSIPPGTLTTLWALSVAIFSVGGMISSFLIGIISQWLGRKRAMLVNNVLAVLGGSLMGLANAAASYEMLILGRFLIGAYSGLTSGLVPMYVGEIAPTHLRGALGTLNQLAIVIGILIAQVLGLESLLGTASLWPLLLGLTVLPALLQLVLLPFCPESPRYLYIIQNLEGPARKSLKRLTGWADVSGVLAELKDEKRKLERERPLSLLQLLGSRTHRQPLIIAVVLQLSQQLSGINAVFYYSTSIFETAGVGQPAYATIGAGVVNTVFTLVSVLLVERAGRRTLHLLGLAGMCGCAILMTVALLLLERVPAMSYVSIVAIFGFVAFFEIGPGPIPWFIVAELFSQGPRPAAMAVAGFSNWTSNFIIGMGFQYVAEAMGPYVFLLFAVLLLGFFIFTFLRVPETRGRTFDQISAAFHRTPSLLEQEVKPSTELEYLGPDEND
Summary of the method: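 VW4000fgy1erg4 hxt0 yeast expressing human GLUT4 were cultured at 30 °C, first in SC-uracil/1% maltose and then in SC-uracil/0.2% glucose from OD600 ~0.5. Cells in PBS pH 7.4 (OD600 ~10) were fed 5 mM C14-glucose for 10 min. The reaction was quenched in ice-cold buffer pH 5.5, then filtered and scintillation-counted. Vehicle control was 1% DMSO; 200 μM phloretin served as positive control.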

HDAC4, sequence (P56524 655-1084 limits assumed): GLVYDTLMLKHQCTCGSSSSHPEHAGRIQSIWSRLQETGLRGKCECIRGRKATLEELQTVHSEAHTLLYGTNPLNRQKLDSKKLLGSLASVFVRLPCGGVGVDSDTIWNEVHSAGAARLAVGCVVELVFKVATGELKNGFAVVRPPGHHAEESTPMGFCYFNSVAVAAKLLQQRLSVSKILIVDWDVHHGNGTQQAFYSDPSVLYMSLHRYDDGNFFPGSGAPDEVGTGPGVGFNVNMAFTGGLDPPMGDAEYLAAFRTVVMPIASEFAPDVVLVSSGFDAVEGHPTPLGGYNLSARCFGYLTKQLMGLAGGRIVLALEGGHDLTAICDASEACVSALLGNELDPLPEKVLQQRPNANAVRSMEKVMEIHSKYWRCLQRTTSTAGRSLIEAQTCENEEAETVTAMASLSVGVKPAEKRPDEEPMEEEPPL

| Compound | IC50 [1] | IC50 ([2]; MTT, 48 h, Mean±SD, n=3) | IC50 ([2]; Homo sapiens, K562, 48 h) | other results |
| --- | --- | --- | --- | --- |
| O=C(CN1C(=O)SC(=Cc2ccc(Br)cc2)C1=O)Nc1ccc(F)cc1F [Compound G2, 2-[5-(4-Bromobenzylidene)-2,4-dioxo-thiazolidin-3-yl]-N-(2,4-diflurophenyl)acetamide] | 47.7 ± 2.12 µM | > 50 µM | – | – |
| Cc1ccc(C=C2SC(=O)N(CC(=O)Nc3ccc(F)cc3F)C2=O)cc1C [Compound G4, N-[2,4-Difluorophenyl)-2-[5-(3,4-dimethylbenzylidene)-2,4-dioxothiazolidin-3-yl]acetamide] | – | – | > 50 µM | – |
| O=C(CN1C(=O)SC(=Cc2ccc(Cl)cc2)C1=O)Nc1ccc(F)cc1F [Compound G6, 2-[5-(4-Chlorobenzylidene)-2,4-dioxothiazolidin-3-yl]-N-(2,4-diflurophenyl)acetamide] | 39.3 ± 2.68 µM | 48.2 ± 1.23 µM | – | IC50 ([3]; read-out: HDAC4 IC50, Means ±SD, n=3): > 50 µM; HDAC-8 relative enzyme activity [4]: < 50%; IC50 ([4]; read-out: HDAC8 IC50, Means ±SD, n=3): 49 ± 5 µM |
| O=C(CN1C(=O)SC(=Cc2ccc(F)cc2F)C1=O)Nc1ccc(Cl)cc1C(F)(F)F [Compound G7, N-(4-Chloro-2-trifluoromethylphenyl)-2-[5-(2,4-difluorobenzylidene)-2,4-dioxothiazolidin-3-yl] acetamide] | 40.4 ± 2.94 µM | 36.8 ± 1.77 µM | – | – |
| O=C(CN1C(=O)SC(=Cc2ccc(F)cc2F)C1=O)Nc1ccc(F)cc1F [Compound G8, 2-[5-(2,4-Difluorobenzylidene)-2,4-dioxothiazolidin-3-yl]-N-(2,4-diflurophenyl)acetamide] | 4.77 ± 1.51 µM | 34.5 ± 3.01 µM | – | – |
| O=C(CN1C(=O)SC(=Cc2ccc(F)cc2)C1=O)Nc1ccc(Cl)cc1C(F)(F)F [Compound G9, N-(4-Chloro-2-trifluoromethylphenyl)-2-[5-(4-fluorobenzylidene)-2,4-dioxothiazolidin-3-yl]acetamide] | – | – | 43.6 ± 2.23 µM | IC50 [3]: > 50 µM; IC50 [4]: 45 ± 5 µM; HDAC-8 relative enzyme activity [4]: < 50% |
| O=C(CN1C(=O)SC(=Cc2ccc(F)cc2)C1=O)Nc1ccc(F)cc1F [Compound G10, N-(2,4-Difluoropheyl)-2-[5-(4-fluoro-benzylidene)-2,4-dioxothiazolidin-3-yl]acetamide] | 27.4 ± 3.06 µM | 45.4 ± 1.13 µM | – | – |
| Cc1ccc(C=C2SC(=O)N(CC(=O)Nc3ccc(F)cc3F)C2=O)cc1 [Compound G12, N-(2,4-Difluoropheyl)-2-[5-(4-methylbenzylidene)-2,4-dioxothiazolidin-3-yl]acetamide] | 9.93 ± 2.03 µM | > 50 µM | – | – |
| O=C(CN1C(=O)SC(=Cc2ccccc2)C1=O)Nc1ccc(F)cc1F [Compound G14, 2-[5-Benzylidene-2,4-dioxothiazolidin-3-yl]-N-(2,4-difluorophenyl)acetamide] | – | – | > 50 µM | – |
| O=C(CN1C(=O)SC(=Cc2ccc(F)cc2F)C1=O)Nc1cccc(C(F)(F)F)c1 [Compound G15, 2-(5-(2,4-difluorobenzylidene)-2,4-dioxothiazolidin-3-yl)-N-(3-(trifluoromethyl)phenyl) acetamide] | 17.3 ± 1.16 µM | > 50 µM | – | – |
| O=C(CN1C(=O)SC(=Cc2ccc(F)cc2)C1=O)Nc1cccc(C(F)(F)F)c1 [Compound G16, 2-(5-(4-fluorobenzylidene)-2,4-dioxothiazolidin-3-yl)-N-(3-(trifluoromethyl)phenyl)acetamide] | – | – | 23.5 ± 1.94 µM | GLUT5 inhibition, result in words [5]: did not affect GLUT5; also recorded: neither G16 nor G17 altered the transport activity of GLUT5; IC50 [6]: 26.6 µM and 26.8 µM; decrease of relative transport activity of GLUT1 [6]: > 50%; IC50 [7]: 21.6 ± 4.5 µM; decrease of relative transport activity of GLUT4 ([7]; primary screen, 100 μM compound): > 50% |
| O=C(CN1C(=O)SC(=Cc2ccccc2)C1=O)Nc1nc2c(Cl)cccc2s1 [Compound G17, 2-(5-benzylidene-2,4-dioxothiazolidin-3-yl)-N-(4-chlorobenzo[d]thiazol-2-yl)acetamide] | – | – | 79 ± 3.66 µM | GLUT5 inhibition, result in words [5]: neither G16 nor G17 altered the transport activity of GLUT5; IC50 [6]: 12.6 ± 1.2 µM; decrease of relative transport activity of GLUT1 [6]: > 50%; GLUT1 inhibition, result in words ([6]; up to 100 μM): selective inhibitor of GLUT1 |
| CC(=O)O[C@H]1C(=O)[C@@]2(C)[C@H]([C@H](OC(=O)c3ccccc3)[C@]3(O)C[C@H](OC(=O)[C@H](O)[C@@H](NC(=O)c4ccccc4)c4ccccc4)C(C)=C1C3(C)C)[C@]1(OC(C)=O)CO[C@@H]1C[C@@H]2O [Paclitaxel, reference compound] | – | – | 0.29 ± 0.15 µM | – |
| CCc1ccc(CCOc2ccc(CC3SC(=O)NC3=O)cc2)nc1 (stereo not drawn) [Pioglitazone, reference compound] | – | – | 32 ± 3.66 µM | – |
